# Keap1 Nrf2 FP – inhibitors of human Keap1-Nrf2 protein-protein interaction. AID 504523. inhibition, % at 9.4 µM. 0.15% of 340,000 active. Q14145. Keap1 Kelch-Nrf2 peptide fluorescence polarization, 1536-well; in the data active = inhibition above about 12%;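 also: human Keap1 Kelch domain with fluorescein labeled Nrf2 9mer peptide probe; higher means more block of Keap1 binding to Nrf2 peptide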
# CAL PDZ FP-1 – inhibitors of human CAL PDZ peptide binding; Q9HD26; purified CAL PDZ, TMR-peptide fluorescence polarization, 1 h; inhibition, % at 20 µM; 0.02% of 330,000 active; AID 504414;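 active = highest replicate inhibition of at least 40%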
#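 Test system: purified CerCALP PDZ construct; Compound dosing: one concentration, 20 µM compound; Also added: TMR-labelled reporter peptide T*-PRC34 bound in PDZ groove; Read-out: inhibition from polarization loss; Controls: unlabelled peptide and DMSO controls; Signal: FP readout, S and P plane fluorescence; Incubation: 1 h at RT.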
# CAL PDZ FP-2 – inhibitors of human CAL PDZ peptide binding. Q9HD26. purified CAL PDZ, TMR-peptide fluorescence polarization, 1 h. inhibition, % at 24.9 µM. 0.92% of 300,000 active. AID 602252;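 active = mean inhibition of at least 30% with at least half of replicates also reaching 30%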
# APOBEC3G inh – APOBEC3G (human) deaminase inhibition. 0.28% of 330,000 active. recombinant A3G, ssDNA deamination FAM/TAMRA fluorescence. inhibition, % at 20 µM. Q9HC16;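 active = inhibition of at least 40% at 20 µM, with no more than 30% in the related APOBEC3A deaminase screen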
# Target sequence (Q9HC16 whole entry, looked up): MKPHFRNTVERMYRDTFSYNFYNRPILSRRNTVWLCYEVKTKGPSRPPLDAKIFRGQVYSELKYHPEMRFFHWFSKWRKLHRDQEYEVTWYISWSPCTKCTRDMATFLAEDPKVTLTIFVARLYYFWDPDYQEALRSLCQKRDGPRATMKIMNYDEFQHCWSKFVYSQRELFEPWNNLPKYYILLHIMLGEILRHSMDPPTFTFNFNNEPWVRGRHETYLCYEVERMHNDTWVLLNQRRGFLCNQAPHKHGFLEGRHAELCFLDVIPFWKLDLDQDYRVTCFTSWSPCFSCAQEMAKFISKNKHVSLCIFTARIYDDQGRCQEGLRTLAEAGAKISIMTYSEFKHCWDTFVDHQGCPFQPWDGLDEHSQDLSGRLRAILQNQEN
# LANA DNA inh – blocks KSHV LANA C-terminal domain binding to DNA | MBP-C-LANA/FAM-LBS DNA binding, fluorescence polarization | inhibition, % at 9 µM | 0.078% of 340,000 active | AID 504423;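 active = highest replicate inhibition at or above 60% at 9 µM, even if other replicates fall short; inactive = all replicates below 60% inhibition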
# APOBEC3A inh – human APOBEC3A DNA deaminase inhibition; recombinant A3A, FAM/TAMRA ssDNA deamination fluorescence; P31941; 0.41% of 330,000 active; AID 493011; inhibition, % at 20 µM;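 active = at least 40% inhibition at 20 µM here, with at most 30% in a related deaminase screen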
# Target sequence (P31941 whole entry, looked up): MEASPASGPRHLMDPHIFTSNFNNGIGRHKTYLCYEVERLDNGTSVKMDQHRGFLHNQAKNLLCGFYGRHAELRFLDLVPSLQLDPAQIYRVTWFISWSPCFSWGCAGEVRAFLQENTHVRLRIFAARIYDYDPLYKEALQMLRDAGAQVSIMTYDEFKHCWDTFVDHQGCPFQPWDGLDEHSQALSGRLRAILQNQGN
# A number is an active result; - = inactive; . = no result given. Most compounds without a hit are left out; they make up all but 1.7% or so of the library.
SMILES,Keap1 Nrf2 FP,CAL PDZ FP-1,CAL PDZ FP-2,APOBEC3G inh,LANA DNA inh,APOBEC3A inh
O/N=C(/CCc1ccccc1)c1ccc2c(c1)OCCO2,-,-,-,-,-,-
CCOC(=O)[C@@H]1[C@H]2COc3cc(OC)ccc3[C@H]2N2C(=O)N(c3cccc(F)c3)C(=O)[C@@]12C,-,-,-,-,-,-
Cc1c(C(=O)Nc2cccc([N+](=O)[O-])c2)sc2ncn(CC(=O)N3CCOCC3)c(=O)c12,-,-,-,-,-,-
Cc1ccc2c(C(=O)CNc3nncs3)c(C)[nH]c2c1,-,-,-,-,-,-
CCOc1ccccc1CSc1nc2ccccc2[nH]1,-,-,-,-,-,-
CC1(C)CC(NS(=O)(=O)c2ccc3ccccc3c2)CC(C)(C)N1,-,-,-,-,-,-
C=CCOn1c(=O)c(-c2ccc(OCC)cc2)[n+]([O-])c2ccccc21,-,-,-,-,-,-
O=C(c1ccccc1)C(CCc1ccccn1)CCc1ccccn1,-,-,47,.,-,.
O=C(CSc1ccccc1)N1CCCC(Nc2ccccc2)C1 (centres undefined),-,-,61,-,-,-
S=c1[nH]nc(-c2ccncc2)n1/N=C/c1cccc(Cl)c1,.,.,.,53,.,-
Cc1ccnc2nc(C(=O)NCc3ccccc3)nn12,-,-,197,-,-,-
O=C(CNC(=O)c1ccccc1F)Nc1ccccc1C(F)(F)F,-,-,-,-,-,-
COc1ccc2nc(NC(=S)NC(=O)c3ccco3)sc2c1,-,-,-,-,-,-
N#CC(CCc1ccccc1[N+](=O)[O-])(CCc1ccccc1[N+](=O)[O-])C(N)=O,-,-,53,.,-,.
CCCCCn1nc(C(=O)N(CC)c2c(N)n(CCCC)c(=O)[nH]c2=O)c2ccccc2c1=O,-,-,45,-,-,-
CCCNC(=O)C(=O)NCC1CCCN1CC (centres undefined),-,-,33.0,-,-,-
Cc1ccc2c(c1)N(CC(=O)Nc1ccccc1F)C(=O)CO2,-,-,56,-,-,-
COc1ccc(N2CCN(c3cc(C)c4ccccc4n3)CC2)cc1,-,-,-,-,-,-
O=C(NCCCc1ccncc1)C1CCC(=O)N(Cc2cccc(F)c2)C1 (centres undefined),-,-,-,-,-,-
N#CCCN(Cc1cccnc1)C(=S)NC(=O)c1ccccc1,-,-,89,-,-,-
CC(C)C(NS(=O)(=O)c1ccc2c(c1)Cc1cc(S(=O)(=O)NC(C(=O)O)C(C)C)ccc1-2)C(=O)O (centres undefined),-,-,-,-,-,-
COc1cccc(CNc2cnc3ccccc3c2)c1O,-,-,-,-,-,-
CCN(C(=O)c1cccc(NC(=O)c2ccccc2)c1)C1CCCCC1,-,-,57.3,-,-,-
COC(=O)c1ccc(CN2C(=O)c3ccccc3S2(=O)=O)cc1,-,.,55.4,-,-,-
CCCn1cc(S(=O)(=O)c2ccc(OC)cc2)c(=O)c2cc(OC)ccc21,-,-,-,-,-,-
SMILES,Keap1 Nrf2 FP,CAL PDZ FP-1,CAL PDZ FP-2,APOBEC3G inh,LANA DNA inh,APOBEC3A inh
Cc1cccc(N2CC(C(=O)Nc3nnc(SCc4ccccn4)s3)CC2=O)c1 (centres undefined),-,-,-,-,-,-
Cc1cccc(C(=O)NCC(=O)NC(C)CCc2ccccc2)c1 (centres undefined),-,-,32,-,-,-
C=CCN1C(=O)N(c2ccccc2)C(=O)C1CC(=O)Nc1ccc(OC)cc1 (centres undefined),-,-,-,-,-,-
CCN(C(=O)COC(=O)c1cc2c(s1)CCCCC2)C1CCS(=O)(=O)C1 (centres undefined),-,-,-,-,-,-
Cc1cccc(C)c1NC(=O)CSc1nc2[nH]c(=O)cc(O)c2s1,-,-,-,-,-,-
CC(=O)c1cc(CN2CCN(C3CCCCC3)C(CCO)C2)cs1 (centres undefined),-,-,-,-,-,-
O=C(Nn1cnnc1)c1cc(Br)ccc1Cl,-,-,-,-,-,-
Clc1cnc(Nc2cccnc2)c(Cl)c1,-,-,-,-,-,-
CCOC(=O)c1ccc2c(c1)n(CC)c(/C=C/Nc1ccccc1)[n+]2CC,-,-,-,-,-,-
Cc1cc(Cl)ccc1N(CC(=O)NCCSCc1ccco1)S(C)(=O)=O,-,-,99,-,-,-
CN(Cc1cccc(F)c1)C(=O)C1CC(=O)N(c2ccc3c(c2)OCCO3)C1 (centres undefined),-,-,40.2,-,-,-
CCn1c(SCC(=O)Nc2c(C#N)cnn2-c2ccccc2)nnc1-c1cccs1,.,.,.,-,.,-
CCCCNC(=O)[C@H]1C[C@H]1[C@@H](O)[C@H](CO)NC(=O)[C@H](COCc1ccccc1)NC(=O)OC(C)(C)C,-,-,-,-,-,-
C/C(=N\NC(=S)NC1CCCCC1)c1c(F)cccc1F,-,-,44,-,-,-
COc1cccc(-n2c(Cc3cc(=O)[nH]c(=O)[nH]3)nnc2SCC(=O)N2CCC(C)CC2)c1,-,-,50,-,-,-
Cc1cc(NC(=O)CCC(=O)N(Cc2ccco2)C(C(=O)NC2CCCCC2)c2ccccc2)no1 (centres undefined),-,-,39,-,-,-
Cc1ccc(N2C(=O)C3C4C=CC(C4)C3C2=O)cc1 (centres undefined),-,-,-,-,-,-
CC(CCC(C)C(C)(C)C)[C@@H]1CC[C@H]2C3C[C@H](OS(O)(=S)=S)[C@H]4C[C@H](OS(O)(=S)=S)[C@@H](OS(O)(=S)=S)C[C@]4(C)[C@H]3CC[C@]12C (some centres undefined) (tested in a mixture with another compound),84,-,-,-,123,-
CC1(C)N([O-])C2=C(CCCC2)[N+]1=O,-,.,-,-,-,-
CCCCC(=O)NC(c1ccccc1Cl)c1ccc2cccnc2c1O (centres undefined),-,-,58.3,-,-,-
CCOC(=O)/C(C#N)=C1/SC(CC)C(=O)N1c1ccc(C)cc1 (centres undefined),-,-,56,-,-,-
O=C(Nc1nc2ccc([N+](=O)[O-])cc2s1)c1ccco1,.,.,.,-,.,-
CCOC(=O)C1(C(=O)OCC)C(C(=O)c2ccccc2)C1c1ccccc1 (centres undefined),-,-,-,.,-,.
C/C(=N\NC(=O)c1cc(-c2ccncc2)nc2ccccc12)c1ccc(OC(F)F)cc1,-,-,70,-,-,-
Cc1c(C(=O)N2CCN(c3ccccc3)CC2)sc2nc3n(c(=O)c12)CCC3,-,-,-,-,-,-
O=C(O)c1cc(O)c2c(c1)[C@@H]([C@H]1c3cc(C(=O)O)cc(O)c3C(=O)c3c(O[C@@H]4O[C@H](CO)[C@@H](O)[C@H](O)[C@H]4O)cccc31)c1cccc(OC3O[C@H](CO)[C@@H](O)[C@H](O)[C@H]3O)c1C2=O (some centres undefined),-,-,37.4,-,-,-
Oc1ccccc1/C=N/n1c(-c2ccccc2)n[nH]c1=S,-,-,-,-,-,-

# Compound activity: PubChem, several laboratories
